Like-named read-outs stand apart in the source and are kept apart here.
What was measured:
[1] = type: physicochemical, rat
[2] = Rat pharmacokinetic study of DZ2002; type: in vivo, Sprague-Dawley rats
How it was run: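 Sprague-Dawley rats (230–280 g), four groups of 3 male + 3 female. Single tail-vein bolus of 5 mg/kg (normal saline), or single gavage doses of 5, 10 or 25 mg/kg. Blood (~100 μL) drawn at 0, 5, 15, 30 min and 1, 2, 4, 6, 8, 11, 24 h into heparinized tubes holding 400 μL methanol with 500 nM internal standard, then centrifuged. Parent and acid metabolite measured by LC-MS/MS. Non-compartmental analysis; F from dose-normalized po/iv AUC0–∞, either parent alone or parent plus acid.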

[3] = tested on: rat blood carboxylesterases; type: in vitro ADME; details: up to 30 min
How it was run: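 Fresh rat blood (200 μL) mixed first with 400 μL methanol, then test compound added. Incubated at 23 °C for 0, 2, 5, 10, 15 and 30 min in triplicate, then centrifuged. Supernatants analysed by LC-MS/MS (Synergi Fusion-RP column, water/methanol ammonium formate–formic acid gradient) for the acid metabolite.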

[4] = after three cycles of freeze and thaw of −70 °C↔23 °C, 80 nM
[5] = after three cycles of freeze and thaw of −70 °C↔23 °C, 8000 nM
[6] = in rat blood at 23 °C for 4 h, 80 nM
[7] = in rat blood at 23 °C for 4 h, 8000 nM
[8] = in rat blood at −70 °C for 60 days, 80 nM
[9] = in rat blood at −70 °C for 60 days, 8000 nM
[10] = in supernatant of methanol-treated rat blood at 10 °C for 24 h, 80 nM
[11] = in supernatant of methanol-treated rat blood at 10 °C for 24 h, 8000 nM
[12] = both, Sprague-Dawley, rat, blood, po
[13] = female, Sprague-Dawley, rat, blood, iv, 5 mg/kg
[14] = female, Sprague-Dawley, rat, blood, po, 5 mg/kg
[15] = female, Sprague-Dawley, rat, blood, po, 10 mg/kg
[16] = female, Sprague-Dawley, rat, blood, po, 25 mg/kg
[17] = male, Sprague-Dawley, rat, blood, iv, 5 mg/kg
[18] = male, Sprague-Dawley, rat, blood, po, 5 mg/kg
[19] = male, Sprague-Dawley, rat, blood, po, 10 mg/kg
[20] = male, Sprague-Dawley, rat, blood, po, 25 mg/kg
[21] = rats, intravenous DZ2002 at 5 mg/kg

Question: With “3-(6-amino-9H-purin-9-yl)-2,2-diethylpropanoic acid [Internal standard, reference compound]” as the compound, how does the “Stability, response (%Control)” value ([1]; after three cycles of freeze and thaw of −70 °C↔23 °C, 500 nM) read?
Answer: (98.4) %Control

Question: And the “Stability, response (%Control)” value ([1]; in rat blood at 23 °C for 4 h, 500 nM)?
Answer: (108) %Control

Question: What about the “Stability, response (%Control)” value ([1]; in rat blood at −70 °C for 60 days, 500 nM) of the same compound?
Answer: (104) %Control

Question: What about the “Stability, response (%Control)” value ([1]; in stock solutions at −70 °C for 6 months, internal standard (500 nM)) of the same compound?
Answer: (97.9) %Control

Question: What about the “Stability, response (%Control)” value ([1]; in supernatant of methanol-treated rat blood at 10 °C for 24 h, 500 nM) of the same compound?
Answer: (106) %Control

Question: What does the source list for `COC(=O)[C@@H](O)CCn1cnc2c(N)ncnc21` [DZ2002, Methyl (S)-4-(6-amino-9H-purin-9-yl)-2-hydroxybutanoate]?
Answer: Stability, response (%Control) [1, 4]: (108) %Control; Stability, response (%Control) [1, 5]: (102) %Control; Stability, response (%Control) [1, 6]: (93.6) %Control; Stability, response (%Control) [1, 7]: (102) %Control; Stability, response (%Control) [1, 8]: (94.6) %Control; Stability, response (%Control) [1, 9]: (92.4) %Control; Stability, response (%Control) [1, 10]: (108) %Control; Stability, response (%Control) [1, 11]: (108) %Control; bioavailability [2, 12]: 90 to 159%; half-life [2, 12]: 18 to 54 min; F1 (oral bioavailability, from AUC of DZ2002) ([2]; female rat, oral DZ2002 at 5 mg/kg vs iv 5 mg/kg): 145 ± 27%; F1 (oral bioavailability, from AUC of DZ2002) ([2]; female rat, oral DZ2002 at 10 mg/kg vs iv 5 mg/kg): 90 ± 27%; F1 (oral bioavailability, from AUC of DZ2002) ([2]; female rat, oral DZ2002 at 25 mg/kg vs iv 5 mg/kg): 118 ± 41%; AUC(0-inf) [2, 13]: 0.68 ± 0.396 µM·h; AUC(0-t) [2, 13]: 0.66 ± 0.376 µM·h; MRT [2, 13]: 9 ± 3.6 min; Vd [2, 13]: 4.59 ± 0.96 L/kg; clearance [2, 13]: 590 mL/min/kg; concentration at 5 min [2, 13]: 3.03 ± 1.45 µM; half-life [2, 13]: 9 ± 6.6 min; AUC(0-inf) [2, 14]: 0.985 ± 0.184 µM·h; AUC(0-t) [2, 14]: 0.963 ± 0.182 µM·h; Cmax [2, 14]: 2.72 ± 0.418 µM; MRT [2, 14]: 25.8 ± 6.6 min; Tmax [2, 14]: 4.8 min; half-life [2, 14]: 18.6 ± 7.2 min; AUC(0-inf) [2, 15]: 1.23 ± 0.348 µM·h; AUC(0-t) [2, 15]: 1.18 ± 0.366 µM·h; Cmax [2, 15]: 2.13 ± 0.742 µM; MRT [2, 15]: 44.4 ± 9.6 min; Tmax [2, 15]: 8.4 ± 6 min; half-life [2, 15]: 32.4 ± 10.8 min; AUC(0-inf) [2, 16]: 4.02 ± 1.4 µM·h; AUC(0-t) [2, 16]: 3.95 ± 1.43 µM·h; Cmax [2, 16]: 8.49 ± 2.49 µM; MRT [2, 16]: 40.2 ± 13.8 min; Tmax [2, 16]: 4.8 min; half-life [2, 16]: 42.6 ± 25.2 min; F1 (oral bioavailability, from AUC of DZ2002) ([2]; male rat, oral DZ2002 at 5 mg/kg vs iv 5 mg/kg): 157 ± 18%; F1 (oral bioavailability, from AUC of DZ2002) ([2]; male rat, oral DZ2002 at 10 mg/kg vs iv 5 mg/kg): 146 ± 20%; F1 (oral bioavailability, from AUC of DZ2002) ([2]; male rat, oral DZ2002 at 25 mg/kg vs iv 5 mg/kg): 159 ± 48%; AUC(0-inf) [2, 17]: 0.504 ± 0.146 µM·h; AUC(0-t) [2, 17]: 0.495 ± 0.142 µM·h; MRT [2, 17]: 6.6 ± 1.2 min; Vd [2, 17]: 4.5 ± 1.22 L/kg; clearance [2, 17]: 707 mL/min/kg; concentration at 5 min [2, 17]: 2.46 ± 0.597 µM; half-life [2, 17]: 4.8 ± 0.6 min; AUC(0-inf) [2, 18]: 0.79 ± 0.092 µM·h; AUC(0-t) [2, 18]: 0.729 ± 0.052 µM·h; Cmax [2, 18]: 1.38 ± 0.457 µM; MRT [2, 18]: 40.2 ± 19.2 min; Tmax [2, 18]: 11.4 ± 6 min; half-life [2, 18]: 27 ± 13.8 min; AUC(0-inf) [2, 19]: 1.47 ± 0.199 µM·h; AUC(0-t) [2, 19]: 1.41 ± 0.171 µM·h; Cmax [2, 19]: 2.36 ± 1.1 µM; MRT [2, 19]: 49.8 ± 14.4 min; Tmax [2, 19]: 8.4 ± 6 min; half-life [2, 19]: 40.8 ± 29.4 min; AUC(0-inf) [2, 20]: 4 ± 1.21 µM·h; AUC(0-t) [2, 20]: 3.85 ± 1.15 µM·h; Cmax [2, 20]: 4.02 ± 0.898 µM; MRT [2, 20]: 72 ± 22.2 min; Tmax [2, 20]: 8.4 ± 6 min; half-life [2, 20]: 55.8 ± 16.2 min; Systemic clearance (CLtot,b) exceeding rat cardiac output (17.8 L/h/kg) [2, 21]: around 2 times; Systemic clearance (CLtot,b) exceeding rat hepatic blood flow rate (3.31 L/h/kg) [2, 21]: around 13 times; Formation of DZA in methanol-treated rat blood spiked with DZ2002 ([3]; 400 μL methanol to 50–200 μL rat blood, 23 °C): undetected; Stability of DZ2002 in rat blood ([3]; freshly collected rat blood, 1000 nM, 23 or 37 °C): quickly transformed into its acid metabolite DZA

Question: Which “Stability, response (%Control)” value [1, 4] does the source give for `Nc1ncnc2c1ncn2CCC(O)C(=O)O` (stereo not shown) [DZA, 4-(6-amino-9H-purin-9-yl)-2-hydroxybutyric acid] here?
Answer: (98.1) %Control

Question: And the “Stability, response (%Control)” value [1, 5]?
Answer: (89.5) %Control

Question: What about the “Stability, response (%Control)” value [1, 6] of the same compound?
Answer: (95.2) %Control

Question: And the “Stability, response (%Control)” value [1, 7]?
Answer: (97.5) %Control

Question: And the “Stability, response (%Control)” value [1, 8]?
Answer: (108) %Control

Question: What about the “Stability, response (%Control)” value [1, 9] of the same compound?
Answer: (112) %Control

Question: And the “Stability, response (%Control)” value [1, 10]?
Answer: (106) %Control

Question: What about the “Stability, response (%Control)” value [1, 11] of the same compound?
Answer: (109) %Control

Question: What about the half-life [2, 12] of the same compound?
Answer: 78 to 306 min

Question: And the AUC(0-inf) [2, 13]?
Answer: 4.8 ± 0.3 µM·h

Question: And the AUC(0-t) [2, 13]?
Answer: 4.71 ± 0.34 µM·h

Question: And the MRT [2, 13]?
Answer: 30.6 ± 1.8 min

Question: What about the concentration at 5 min [2, 13] of the same compound?
Answer: 15.5 µM

Question: What about the half-life [2, 13] of the same compound?
Answer: 73.2 ± 26.4 min

Question: What about the AUC(0-inf) [2, 14] of the same compound?
Answer: 4.36 ± 0.701 µM·h

Question: What about the AUC(0-t) [2, 14] of the same compound?
Answer: 4.27 ± 0.669 µM·h

Question: And the Cmax [2, 14]?
Answer: 6.49 ± 1.04 µM

Question: And the MRT [2, 14]?
Answer: 60.6 ± 5.4 min

Question: What about the Tmax [2, 14] of the same compound?
Answer: 11.4 ± 6 min

Question: And the half-life [2, 14]?
Answer: 124 ± 68.4 min

Question: What about the AUC(0-inf) [2, 15] of the same compound?
Answer: 7.81 ± 0.846 µM·h

Question: And the AUC(0-t) [2, 15]?
Answer: 7.6 ± 1.03 µM·h

Question: What about the Cmax [2, 15] of the same compound?
Answer: 7.23 ± 1.98 µM

Question: And the MRT [2, 15]?
Answer: 97.8 ± 44.4 min

Question: And the Tmax [2, 15]?
Answer: 16.8 ± 12.6 min

Question: What about the half-life [2, 15] of the same compound?
Answer: 233 ± 225 min

Question: And the AUC(0-inf) [2, 16]?
Answer: 18.4 µM·h

Question: What about the AUC(0-t) [2, 16] of the same compound?
Answer: 17.6 µM·h

Question: And the Cmax [2, 16]?
Answer: 19.8 µM

Question: What about the MRT [2, 16] of the same compound?
Answer: 177 ± 166 min

Question: What about the Tmax [2, 16] of the same compound?
Answer: 11.4 ± 6 min

Question: What about the half-life [2, 16] of the same compound?
Answer: 305 ± 218 min

Question: What about the AUC(0-inf) [2, 17] of the same compound?
Answer: 5.03 ± 0.212 µM·h

Question: And the AUC(0-t) [2, 17]?
Answer: 4.94 ± 0.226 µM·h

Question: What about the MRT [2, 17] of the same compound?
Answer: 33.6 ± 16.8 min

Question: And the concentration at 5 min [2, 17]?
Answer: 15.3 µM

Question: What about the half-life [2, 17] of the same compound?
Answer: 96.6 ± 104 min

Question: And the AUC(0-inf) [2, 18]?
Answer: 3.9 ± 0.501 µM·h

Question: What about the AUC(0-t) [2, 18] of the same compound?
Answer: 3.77 ± 0.608 µM·h

Question: And the Cmax [2, 18]?
Answer: 5.23 ± 2.59 µM

Question: What about the MRT [2, 18] of the same compound?
Answer: 74.4 ± 40.8 min

Question: What about the Tmax [2, 18] of the same compound?
Answer: 19.8 ± 8.4 min

Question: And the half-life [2, 18]?
Answer: 79.8 ± 38.4 min

Question: And the AUC(0-inf) [2, 19]?
Answer: 6.81 ± 0.223 µM·h

Question: What about the AUC(0-t) [2, 19] of the same compound?
Answer: 6.71 ± 0.267 µM·h

Question: What about the Cmax [2, 19] of the same compound?
Answer: 7.03 ± 1.05 µM

Question: And the MRT [2, 19]?
Answer: 78.6 ± 11.4 min

Question: What about the Tmax [2, 19] of the same compound?
Answer: 19.8 ± 8.4 min

Question: What about the half-life [2, 19] of the same compound?
Answer: 87.6 ± 13.8 min

Question: And the AUC(0-inf) [2, 20]?
Answer: 18.4 µM·h

Question: And the AUC(0-t) [2, 20]?
Answer: 18.1 µM·h

Question: What about the Cmax [2, 20] of the same compound?
Answer: 16 µM

Question: And the MRT [2, 20]?
Answer: 96 ± 18.6 min

Question: And the Tmax [2, 20]?
Answer: 25.2 ± 8.4 min

Question: What about the half-life [2, 20] of the same compound?
Answer: 167 ± 82.8 min
